Experimental data published in ChEMBL document CHEMBL3120057, “Bioactive limonoids from the leaves of Azaridachta indica (Neem)” (J Nat Prod, 2014).
Active and inactive are the calls of the source. The calls are words filed in the database; no cut-off is given here.

Tests used:
HeLa [1] = assay: Cytotoxicity against human HeLa cells assessed as growth inhibition at 100 uM after 48 hrs by trypan blue exclusion assay; type: functional, cell-based
Outline: (§1)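 Cells cultured in DMEM with 10% FBS, streptomycin and penicillin at 37 °C under 5% CO2, and plated at 1.2 × 10^5/mL one day before treatment. Single 100 μM exposure for 48 h from DMSO stock diluted in medium. Viability read by MTT at 550 nm, blank-subtracted, as % of DMSO-vehicle control. Random checks by trypan blue exclusion count.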

PC-3 [2] = assay: Cytotoxicity against human PC3 cells assessed as growth inhibition at 100 uM after 48 hrs by trypan blue exclusion assay; type: functional, cell-based; outline: as §1
PC-3 [3] = assay: Cytotoxicity against human PC3 cells after 48 hrs; type: functional, cell-based; conditions: PC-3, 48 h
Outline: (§2)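 MTT viability. ATCC cells in DMEM with 10% FBS and penicillin/streptomycin at 37 °C under 5% CO2, plated at 1.2 × 10^5/mL the day before dosing. Exposed 48 h to 20−100 μM (DMSO stocks diluted in medium). Formazan dissolved in DMSO and read at 550 nm. Viability expressed as % of vehicle control, blank-subtracted. Checked by trypan blue count. PEITC as positive control. Mean ± SD, at least three experiments in duplicate.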

HeLa [4] = assay: Cytotoxicity against human HeLa cells after 48 hrs; type: functional, cell-based; outline: as §2
[5] = target: Heat shock protein HSP 90-alpha (Homo sapiens, UniProt P07900); assay: Binding affinity to recombinant HSP90-alpha (unknown origin) by surface plasmon resonance analysis

CC(=O)O[C@@H]1[C@H](O)[C@H]2C(C)(C)C(=O)C=C[C@]2(C)[C@H]2CC[C@]3(C)C(=CC[C@H]3c3ccoc3)[C@]12C [NIMONOL]
growth inhibition (GI) (HeLa [1]): Active | growth inhibition (GI) (PC-3 [2]): Active | IC50 (PC-3 [3]): 95 µM | IC50 (HeLa [4]): 77 µM

CC(=O)O[C@@H]1C[C@H](OC(=O)C=C(C)C)[C@@]2(C)[C@H]3[C@@H](OC[C@]13C)[C@@H](O)[C@@]1(C)C3=CC[C@@H]([C@@H]4COC(=O)C4)[C@]3(C)CC[C@@H]12
growth inhibition (GI) (HeLa [1]): inactive | growth inhibition (GI) (PC-3 [2]): inactive | Activity [5]: inactive

CC(=O)O[C@@H]1[C@H](O)[C@H]2C(C)(C)C(=O)CC[C@]2(C)[C@H]2CC[C@]3(C)C(=CC[C@H]3[C@H]3COC(=O)C3)[C@]12C
growth inhibition (GI) (HeLa [1]): inactive | growth inhibition (GI) (PC-3 [2]): inactive

C/C=C(\C)C(=O)O[C@H]1C[C@@H](O)[C@@]2(C)CO[C@H]3[C@H]4O[C@@H]5C[C@@H](c6ccoc6)C(C)=C5[C@@]4(C)[C@H](CC(=O)OC)[C@]1(C)[C@@H]32 [DESACETYL SALANNIN]
growth inhibition (GI) (HeLa [1]): inactive | growth inhibition (GI) (PC-3 [2]): inactive | Kd [5]: 0.033 µM

COc1cc(/C=C/C(=O)OC[C@H]2O[C@@H](OC(C)(C)C(=O)O)[C@H](O)[C@@H](O)[C@@H]2O)cc(OC)c1O
growth inhibition (GI) (HeLa [1]): inactive | growth inhibition (GI) (PC-3 [2]): inactive

COC(=O)C[C@H]1[C@]2(C)C3=C(C)[C@H](C4=COC(=O)C4O)C[C@@H]3O[C@@H]2[C@H](O)[C@@H]2[C@]1(C)C(=O)C=C[C@@]2(C)O (stereo partly drawn)
growth inhibition (GI) (HeLa [1]): inactive | growth inhibition (GI) (PC-3 [2]): inactive | Activity [5]: inactive

COC(=O)C[C@H]1[C@]2(C)C3=C(C)[C@H](C4=CC(=O)OC4O)C[C@@H]3O[C@@H]2[C@H](O)[C@@H]2[C@]1(C)C(=O)C=C[C@@]2(C)O (stereo partly drawn)
growth inhibition (GI) (HeLa [1]): inactive | growth inhibition (GI) (PC-3 [2]): inactive | Activity [5]: inactive

CC(=O)O[C@@H]1[C@H](O)[C@H]2C(C)(C)C(=O)CC[C@]2(C)[C@H]2CC[C@]3(C)C(=CC[C@H]3[C@@H]3CC(=O)OC3=O)[C@]12C (relative stereo)
growth inhibition (GI) (HeLa [1]): inactive | growth inhibition (GI) (PC-3 [2]): inactive

C/C=C(\C)C(=O)O[C@H]1C[C@@H](O)[C@@]2(C(=O)OC)CO[C@H]3[C@@H](O)[C@@](C)([C@]45O[C@@]4(C)[C@H]4C[C@@H]5O[C@@H]5OC=C[C@@]54O)[C@@H]4[C@@H](C(=O)OC)OC[C@@]14[C@@H]32
growth inhibition (GI) (HeLa [1]): inactive | growth inhibition (GI) (PC-3 [2]): inactive

CC(=O)O[C@@H]1[C@H](O)[C@H]2C(C)(C)C(=O)CC[C@]2(C)[C@H]2CC[C@]3(C)C(=CC[C@H]3c3ccoc3)[C@]12C
growth inhibition (GI) (HeLa [1]): Active | growth inhibition (GI) (PC-3 [2]): Active | IC50 (PC-3 [3]): 90 µM | IC50 (HeLa [4]): 74 µM

COC(=O)[C@H]1OC[C@]23[C@@H]1[C@](C)([C@]14O[C@@]1(C)[C@H]1C[C@@H]4O[C@@H]4OC=C[C@@]41O)[C@H](O)[C@@H]1OC[C@](C(=O)OC)([C@H](O)C[C@@H]2O)[C@H]13
growth inhibition (GI) (HeLa [1]): inactive | growth inhibition (GI) (PC-3 [2]): inactive

CC(=O)O[C@H]1C[C@@H](OC(C)=O)[C@@]2(C)CO[C@@H]3[C@@H](O)[C@@]4(C)C5=CC[C@@H](c6ccoc6)[C@]5(C)CC[C@@H]4[C@]1(C)[C@@H]32
growth inhibition (GI) (HeLa [1]): Active | growth inhibition (GI) (PC-3 [2]): Active | Kd [5]: 0.049 µM | IC50 (PC-3 [3]): 80 µM | IC50 (HeLa [4]): 74 µM

CC(=O)O[C@@H]1[C@H](O)[C@H]2C(C)(C)C(=O)C=C[C@]2(C)[C@H]2CC[C@]3(C)C(=CC[C@H]3C3=COC(=O)C3O)[C@]12C (relative stereo)
growth inhibition (GI) (HeLa [1]): inactive | growth inhibition (GI) (PC-3 [2]): inactive

CC(=O)O[C@@H]1[C@H](O)[C@H]2C(C)(C)C(=O)C=C[C@]2(C)[C@H]2CC[C@]3(C)C(=CC[C@H]3[C@@H]3CC(=O)OC3=O)[C@]12C (relative stereo)
growth inhibition (GI) (HeLa [1]): Active | growth inhibition (GI) (PC-3 [2]): Active | IC50 (PC-3 [3]): > 100 µM | IC50 (HeLa [4]): 95 µM

CC(=O)O[C@@H]1[C@H](O)[C@H]2C(C)(C)C(=O)CC[C@]2(C)[C@H]2CC[C@]3(C)C(=CC[C@H]3C3=COC(=O)C3O)[C@]12C (stereo partly drawn)
growth inhibition (GI) (HeLa [1]): inactive | growth inhibition (GI) (PC-3 [2]): inactive
